Activity calls are given as the source filed them. The rule behind the calls is not given here.
Tests used:
Adenosine receptor A1 = target: T1, Adenosine receptor A1 (Rattus norvegicus, UniProt P25099); assay: Displacement of [3H]CCPA from adenosine A1 receptor in rat brain cortical membranes after 90 mins by liquid scintillation counting method; format: cell membranes
T1 sequence (P25099 whole entry): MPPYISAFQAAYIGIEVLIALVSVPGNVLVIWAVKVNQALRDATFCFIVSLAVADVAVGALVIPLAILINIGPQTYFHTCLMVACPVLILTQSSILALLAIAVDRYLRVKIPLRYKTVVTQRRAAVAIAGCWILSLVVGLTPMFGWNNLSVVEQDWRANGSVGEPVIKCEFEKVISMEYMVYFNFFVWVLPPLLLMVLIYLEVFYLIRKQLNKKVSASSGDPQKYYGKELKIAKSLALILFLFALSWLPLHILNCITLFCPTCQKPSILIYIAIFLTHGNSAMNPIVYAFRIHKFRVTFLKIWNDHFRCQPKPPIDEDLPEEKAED
Method in brief: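 [³H]CCPA (1 nM) used with rat brain cortical or human A1-CHO membranes, 90 min at rt. Membranes pre-incubated 10-15 min with ADA 0.12 IU/mL. Nonspecific binding defined with 10 µM CADO. Compounds dissolved in DMSO, 2.5 % final. Filtration on GF/B filters with ice-cold Tris-HCl washes, then scintillation counting. Curves used 6-7 concentrations spanning 3 log units. At least three experiments, in duplicate (human) or triplicate (rat).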

Adenosine receptor A2a = Adenosine receptor A2a (Rattus norvegicus, UniProt P30543); assay: Displacement of [3H]MSX-2 from adenosine A2A receptor in rat brain striatal membranes after 30 mins by liquid scintillation counting method; format: cell membranes, Striatum, Membrane
Adenosine receptor A2a, sequence (P30543 whole entry): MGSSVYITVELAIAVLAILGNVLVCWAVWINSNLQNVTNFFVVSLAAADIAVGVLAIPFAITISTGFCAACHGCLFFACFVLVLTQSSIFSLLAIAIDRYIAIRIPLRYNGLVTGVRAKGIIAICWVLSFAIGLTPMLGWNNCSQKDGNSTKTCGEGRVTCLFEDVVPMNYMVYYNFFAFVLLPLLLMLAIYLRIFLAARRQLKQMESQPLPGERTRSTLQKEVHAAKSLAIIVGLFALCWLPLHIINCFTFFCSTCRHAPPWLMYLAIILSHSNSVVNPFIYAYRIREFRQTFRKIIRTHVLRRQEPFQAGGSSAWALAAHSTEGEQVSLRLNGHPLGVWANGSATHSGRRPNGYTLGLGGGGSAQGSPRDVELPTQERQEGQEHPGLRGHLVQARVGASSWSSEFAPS
Method in brief: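 [³H]MSX-2 (1 nM) used with rat striatal or human A2A-HEK membranes, 30 min at rt. Membranes pre-incubated 10-15 min with ADA 0.12 IU/mL. DMSO 2.5 % final. GF/B filtration, then scintillation counting. Curves used 6-7 concentrations over 3 log units. At least three experiments, in duplicate (human) or triplicate (rat).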

Adenosine receptor A2b [1] = target: T2, Adenosine receptor A2b (Mus musculus, UniProt Q60614); assay: Displacement of [3H]PSB-603 from recombinant mouse adenosine A2B receptor expressed in CHO cell membranes after 75 mins by liquid scintillation counting method
T2 sequence (Q60614 whole entry): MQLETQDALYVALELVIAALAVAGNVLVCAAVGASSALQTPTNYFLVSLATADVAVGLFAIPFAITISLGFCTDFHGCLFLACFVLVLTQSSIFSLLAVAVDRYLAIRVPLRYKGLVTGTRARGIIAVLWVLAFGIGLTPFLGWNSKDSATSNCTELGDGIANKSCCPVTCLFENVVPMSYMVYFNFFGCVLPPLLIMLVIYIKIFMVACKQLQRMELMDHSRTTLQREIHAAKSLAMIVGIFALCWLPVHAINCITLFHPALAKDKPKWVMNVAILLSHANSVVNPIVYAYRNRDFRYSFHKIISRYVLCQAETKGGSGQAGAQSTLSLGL
Method in brief: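 [³H]PSB-603 (0.3 nM) used with CHO membranes expressing human, mouse or rat A2BAR, 75 min at rt. Membranes pre-incubated 10-15 min with ADA 0.12 IU/mL. Nonspecific binding defined with 10 µM DPCPX. DMSO 2.5 % final. Filtration on GF/B with ice-cold 50 mM Tris-HCl pH 7.4 containing 0.1 % BSA, then scintillation counting. Curves used 6-7 concentrations over 3 log units. At least three experiments.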

Adenosine receptor A3 = target: T3, Adenosine receptor A3 (Homo sapiens, UniProt P0DMS8); assay: Displacement of [3H]PSB-11 from recombinant human adenosine A3 receptor expressed in CHO cell membranes after 45 mins by liquid scintillation counting method
T3 sequence (P0DMS8 whole entry): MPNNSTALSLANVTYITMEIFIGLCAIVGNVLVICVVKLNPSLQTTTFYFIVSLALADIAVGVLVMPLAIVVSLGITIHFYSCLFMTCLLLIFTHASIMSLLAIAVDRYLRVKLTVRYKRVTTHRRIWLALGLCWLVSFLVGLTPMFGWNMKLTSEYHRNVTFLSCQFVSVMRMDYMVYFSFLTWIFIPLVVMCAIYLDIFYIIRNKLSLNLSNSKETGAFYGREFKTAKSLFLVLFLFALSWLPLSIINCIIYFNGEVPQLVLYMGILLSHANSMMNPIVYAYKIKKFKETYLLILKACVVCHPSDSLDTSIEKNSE
Method in brief: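 Human A3-CHO membranes incubated with [³H]PSB-11 (1 nM) for 45 min at rt, after 10-15 min pre-incubation with ADA 0.12 IU/mL. Nonspecific binding defined with 100 µM R-PIA. DMSO 2.5 % final. GF/B filtration, then scintillation counting. Curves used 6-7 concentrations over 3 log units. At least three experiments in duplicate.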

[2] = Selectivity ratio of Ki for adenosine A2A receptor in rat brain striatal membranes to Ki for recombinant human adenosine A2B receptor expressed in CHO cell membranes; format: cell-based
[3] = Selectivity ratio of Ki for recombinant human adenosine A1 receptor expressed in CHO cell membranes to Ki for recombinant mouse adenosine A2B receptor expressed in CHO cell membranes; format: cell-based
Adenosine receptor A2b [4] = target: T4, Adenosine receptor A2b (Homo sapiens, UniProt P29275); assay: Antagonist activity at recombinant human adenosine A2B receptor expressed in CHO cell membranes assessed as inhibition of NECA-induced cAMP accumulation preincubated for 1 hr followed by NECA induction measured after 5 mins in presence of [3H]cAMP and bovine cAMP-binding protein by liquid scintillation counting method; format: functional
T4 sequence (P29275 whole entry): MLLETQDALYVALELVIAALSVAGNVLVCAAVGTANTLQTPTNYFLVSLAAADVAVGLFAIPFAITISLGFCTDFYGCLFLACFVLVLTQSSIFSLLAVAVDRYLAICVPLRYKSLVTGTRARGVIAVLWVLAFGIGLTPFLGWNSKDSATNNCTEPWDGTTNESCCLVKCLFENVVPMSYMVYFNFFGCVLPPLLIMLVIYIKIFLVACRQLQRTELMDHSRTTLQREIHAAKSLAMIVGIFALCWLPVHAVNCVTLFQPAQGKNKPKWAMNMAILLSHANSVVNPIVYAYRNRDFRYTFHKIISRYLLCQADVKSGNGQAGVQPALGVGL
Method in brief: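 CHO cells stably expressing human A2BAR, pre-incubated with antagonist dilutions for 1 h at 37°C, then stimulated with NECA (10 µM final) for 5 min at 37°C. Reaction stopped with hot (90 °C) lysis solution (4 mM EDTA, 0.01 % Triton X100). cAMP quantified by radioactive competition with [³H]cAMP and bovine adrenal cAMP-binding protein. Response expressed as % of NECA response without antagonist. Means ± SEM, three independent experiments in duplicate.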

[5] = target: T5, Adenosine receptor A2b (Homo sapiens) (UniProt P29275); assay: Binding affinity to recombinant human adenosine A2B receptor expressed in CHO cell membranes at 100 nM after 15 mins by confocal microscopic method; format: cell-based
T5 sequence (whole entry): T4 sequence (P29275 whole entry)
Method in brief: (§1)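 Live CHO cells stably expressing human A2BAR (or wild-type CHO as control) grown on chambered coverslips to about 80 % confluency. Incubated with fluorescent ligand (100 nM) for 15 min at 37°C, alone or after 30 min pre-incubation with PSB-603 (100 nM) or DPCPX (1 µM). Confocal laser scanning imaging with identical settings across conditions. Three similar experiments.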

[6] = Binding affinity to wild type CHO cell membranes at 100 nM after 15 mins by confocal microscopic method; format: cell-based, Cricetulus griseus; conditions: chinese hamster, 0.25 h, 0.1 µM; method in brief: as §1

## CCCn1c(=O)[nH]c2nc(-c3ccc(OCC(=O)NCCC4=C5C(C)=CC(C)=[N+]5[B-](F)(F)n5c(C)cc(C)c54)cc3)[nH]c2c1=O
Adenosine receptor A1
  Ki: 422 nM
Adenosine receptor A2a
  Ki: > 10 µM
Adenosine receptor A2b [1]
  Ki: 1.32 nM
Adenosine receptor A3
  Ki: > 10 µM
[2]
  Ratio Ki: > 150
[3]
  Ratio Ki: > 1000
Adenosine receptor A2b [4]
  IC50: 262 nM
[5]
  Activity: Active
[6]
  Activity: Not Active

Source: ChEMBL document CHEMBL4184319, “Fluorescent-Labeled Selective Adenosine A2B Receptor Antagonist Enables Competition Binding Assay by Flow Cytometry” (J Med Chem, 2018)
